The source of these data is PubChem BioAssay.

Assay [1] in a line: reducers of endogenous Her2 protein level, primary screen, SKBR3 breast tumor cells, AlphaScreen, ATP viability (AID 461;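 active means Her2 level under about 52% in both replicate screens, with viability over 70% of control, limit read from the data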;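 on Her2 level: lower value means less Her2 protein in the cells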;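 on viability: percent of carrier control wells set as 100% viability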). The conditions noted are these: 18-24 h, measured here: SKBR3 viability, ATP luminescence, at 10 µM.
The target of assay [2] is Receptor tyrosine-protein kinase erbB-2 (Homo sapiens) (UniProt P04626). The assay is described as above. Conditions: 18-24 h, at 10 µM, stronger effect = lower value.
Assay [3] is described as follows: SK-BR-3 cell growth inhibitors, pilot screen, 24 h, human (AID 572;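 active means viability at or below 10% of carrier control in both of two separate runs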;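 further: compound exposure lasted between 18 and 24 h rather than exactly 24 h; 100% = carrier-treated control wells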). Conditions: SK-BR-3 viability, CellTiter-Glo luminescence, at 10 µM, stronger effect = lower value. For orientation: Cellular ATP, detected with luciferase, serves as a proxy for viable cell number.
A short description of assay [4]: HUVEC growth inhibition – cell-based, human, primary screen (AID 575).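 Further: 100% = median of untreated cell wells with 0.1% DMSO on each plate.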 Conditions: HUVEC proliferation, CellTiter-Glo luminescence, 72 h; at 10 µM; stronger effect = lower value. The essentials: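 Test system: primary human umbilical vein endothelial cells; medium: endothelial basal medium with 2% FBS plus growth supplements; dosing: 10 µM compound only; times: 72 h treatment at 37 °C; signal: CTG luminescence; read-out: % viability relative to median vehicle-well signal on each plate; control set: vehicle and MePR control wells; plate: 384-well, collagen-coated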

The nature of assay [5]: growth inhibitors of H69AR lung tumor, primary screen, human, duplicate replicates (AID 580;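 active means viability at or under a set limit in both replicates, limit being median viability minus 3 SD, cut at about 48% in these data, passing the limit was not always enough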;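 further: 100% = mean luminescence of untreated wells and 0% = no signal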). Conditions: H69AR lung tumor cells viability, ATP luminescence, 72 h; at 10 µM; stronger effect = lower value.
Assay [6] can be described thus: reversal of MRP1-mediated doxorubicin resistance, pilot screen, H69AR cells, doxorubicin co-treatment (AID 601;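 active means viability loss from added drug above about 55%, and viability with drug at most 40%, in both replicates, limit read from the data, passing the limit was not always enough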). The conditions noted are these: CellTiter-Glo, 72 h, at 10 µM; for differential viability (reversal): stronger effect = higher value.
Assay [7] is described as follows: 384-well plate pilot, post-Golgi transport modulator project, inhibition of yeast transport mutant growth (AID 636; in the data active means inhibition above about 31%). The conditions noted are these: absorbance 615 nm, about 18 h, stronger effect = higher value.
Assay [8] in a line: growth suppression of yeast trafficking mutant, preliminary HTS, modulators of trafficking downstream of Golgi apparatus project, 1536-format plate, OD 615 nm (AID 637; in the data active means inhibition above about 30%). The conditions noted are these: yeast transport mutant growth, absorbance 615 nm, 18 h; stronger effect = higher value.
The mark [9] stands for this setting: H69AR cells + 2 uM doxorubicin, measured here: viability with 2 uM doxorubicin, stronger effect = lower value.
Setting [10] is: H69AR cells, compound alone cytotoxicity.

A word on the viability: it is a read-out of living cells in per cent, often relative to untreated cells. A word on the inhibition: it is the relative decrease from the control value, in per cent.

Calls of active or inactive are those of the source.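 How the source made its calls, unless noted: active means viability at or below 30% in both replicate assays; inconclusive means viability at or below 30% in just one of the two assays; inactive means the rest.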

Chain of Receptor tyrosine-protein kinase erbB-2 (Homo sapiens) (P04626 whole entry, looked up): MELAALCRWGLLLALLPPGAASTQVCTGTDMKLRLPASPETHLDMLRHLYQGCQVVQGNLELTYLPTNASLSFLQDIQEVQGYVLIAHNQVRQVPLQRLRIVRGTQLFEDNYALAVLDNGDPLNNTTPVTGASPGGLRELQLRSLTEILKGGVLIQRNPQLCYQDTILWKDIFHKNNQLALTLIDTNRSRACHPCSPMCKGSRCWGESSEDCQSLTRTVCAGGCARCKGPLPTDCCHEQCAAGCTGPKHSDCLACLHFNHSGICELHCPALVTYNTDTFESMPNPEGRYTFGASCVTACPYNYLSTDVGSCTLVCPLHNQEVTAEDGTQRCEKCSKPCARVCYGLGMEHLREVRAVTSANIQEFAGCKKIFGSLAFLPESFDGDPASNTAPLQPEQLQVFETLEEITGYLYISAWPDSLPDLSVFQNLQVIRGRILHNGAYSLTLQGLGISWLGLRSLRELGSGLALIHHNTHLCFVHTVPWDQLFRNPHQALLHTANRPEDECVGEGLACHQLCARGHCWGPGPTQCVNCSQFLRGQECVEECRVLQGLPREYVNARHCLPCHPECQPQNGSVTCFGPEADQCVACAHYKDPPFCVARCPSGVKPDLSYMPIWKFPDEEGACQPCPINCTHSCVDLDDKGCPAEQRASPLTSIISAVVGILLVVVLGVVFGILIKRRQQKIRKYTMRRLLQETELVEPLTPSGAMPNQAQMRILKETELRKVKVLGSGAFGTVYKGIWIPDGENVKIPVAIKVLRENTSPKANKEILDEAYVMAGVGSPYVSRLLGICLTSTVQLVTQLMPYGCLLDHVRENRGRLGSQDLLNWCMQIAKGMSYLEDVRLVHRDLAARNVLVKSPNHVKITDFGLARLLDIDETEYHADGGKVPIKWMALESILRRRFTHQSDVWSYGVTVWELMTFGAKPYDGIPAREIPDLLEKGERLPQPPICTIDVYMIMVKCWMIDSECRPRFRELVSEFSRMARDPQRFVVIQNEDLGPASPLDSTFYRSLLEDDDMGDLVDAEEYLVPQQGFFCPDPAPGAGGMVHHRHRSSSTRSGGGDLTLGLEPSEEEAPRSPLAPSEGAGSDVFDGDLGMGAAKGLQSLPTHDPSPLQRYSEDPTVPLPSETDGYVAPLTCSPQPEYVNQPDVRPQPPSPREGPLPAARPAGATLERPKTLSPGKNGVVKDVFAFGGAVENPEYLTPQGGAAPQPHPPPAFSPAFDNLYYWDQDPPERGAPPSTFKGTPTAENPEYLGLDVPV

Regarding `COc1ccc(S(=O)(=O)Cc2ccc(C(=O)N3CCN(Cc4ccccc4)CC3)o2)cc1`, the viability in assay [1] is 86.5%; in assay [3] it was 86.5% (inactive); in assay [4], 95% (inactive); in assay [5], 84.9% (inactive); in assay [6] (setting [9]), 85.6%; in assay [6] (setting [10]), 84.9%. Moreover, in assay [2], the Her2 level was 102% (inactive). Also, the differential viability (reversal) in assay [6] (H69AR cells + 2 uM doxorubicin) is -0.78% (inactive). The inhibition in assay [7] was -1.41% (inactive); in assay [8], 0.5% (inactive).

Regarding `CCN(CC)C(=O)C1=C(C)NC(=O)NC1c1c(F)cccc1Cl` (stereo not given), the viability was 108% in assay [1]; 108% (inactive) in assay [3]; 96.8% (inactive) in assay [4]; 101% (inactive) in assay [5]; 87.2% in assay [6] (setting [9]); 101% in assay [6] (setting [10]). For the same molecule, in assay [2], the Her2 level was 108% (inactive). Moreover, the differential viability (reversal) in assay [6] (H69AR cells + 2 uM doxorubicin) is 13.7% (inactive). Further, the inhibition in assay [7] is -3.82% (inactive); in assay [8] it was 4.92% (inactive).

In the case of `CCOC(=O)CCC(=O)Nc1ccc(S(=O)(=O)N2CCCC2)cc1`, the viability in assay [1] is 94.5%; in assay [3], 94.5% (inactive); in assay [4], 105% (inactive); in assay [5], 102% (inactive); in assay [6] (setting [9]) it was 96.3%; in assay [6] (setting [10]), 102%. Also, the Her2 level in assay [2] was 102% (inactive). In addition, in assay [6] (H69AR cells + 2 uM doxorubicin), the differential viability (reversal) was 5.38% (inactive). For the same molecule, the inhibition is -3.68% (inactive) in assay [7] and -4.6% (inactive) in assay [8].

As for `COc1ccc(-c2c3c(=O)n(C)c(=O)n(C)c3cn2-c2cccc(OC)c2)cc1`, the viability in assay [1] was 105%; in assay [3], 105% (inactive); in assay [4] it was 95.9% (inactive); in assay [5], 89.7% (inactive); in assay [6] (setting [9]), 93.2%; in assay [6] (setting [10]), 89.7%. Further, the Her2 level in assay [2] was 97% (inactive). Also, the differential viability (reversal) in assay [6] (H69AR cells + 2 uM doxorubicin) is -3.48% (inactive). Also, the values for the inhibition in assay [7] and in assay [8] were 0.39% (inactive) and -6.03% (inactive), respectively.

In the case of `Cc1ccccc1NC(=O)CSc1nnc(Cc2cccn2C)n1-c1ccc(F)cc1`, the viability in assay [1] is 88.5%; in assay [3], 88.5% (inactive); in assay [4], 78.6% (inactive); in assay [5], 100% (inactive); in assay [6] (setting [9]) it was 102%; in assay [6] (setting [10]) it was 100%. The Her2 level in assay [2] was 112% (inactive). Moreover, the differential viability (reversal) in assay [6] (H69AR cells + 2 uM doxorubicin) was -1.44% (inactive). In addition, the inhibition is -0.9% (inactive) in assay [7] and -3.5% (inactive) in assay [8].

In the case of `CCSc1nnc(-c2ccc(OC)cc2)o1`, the viability in assay [1] was 100%; in assay [3], 100% (inactive); in assay [4] it was 92.7% (inactive); in assay [5] it was 81.2% (inactive); in assay [6] (setting [9]) it was 91.6%; in assay [6] (setting [10]), 81.2%. In assay [2], the Her2 level is 93.5% (inactive). The differential viability (reversal) in assay [6] (H69AR cells + 2 uM doxorubicin) is -10.4% (inactive). The figures for the inhibition in assay [7] and in assay [8] were -0.51% (inactive) and -11% (inactive), respectively.

In the case of `COc1ccc(CNC(=O)C(c2ccco2)N(Cc2cccs2)C(=O)Cc2cccs2)cc1` (stereo not given), the viability was 96.5% in assay [1]; 96.5% (inactive) in assay [3]; 67.5% (inactive) in assay [4]; 72.5% (inactive) in assay [5]; 64.3% in assay [6] (setting [9]); 72.5% in assay [6] (setting [10]). Moreover, the Her2 level in assay [2] is 86.5% (inactive). Further, in assay [6] (H69AR cells + 2 uM doxorubicin), the differential viability (reversal) was 8.17% (inactive). Further, the values for the inhibition in assay [7] and in assay [8] were -1.95% (inactive) and -4.29% (inactive), respectively.

Turning to `CCOC(=O)c1[nH]c(C)c(C(=O)Nc2ccccc2C)c1C`, the viability is 79.5% in assay [1]; 79.5% (inactive) in assay [3]; 60.8% (inactive) in assay [4]; 19.3% (active) in assay [5]; 65.9% in assay [6] (setting [9]); 19.3% in assay [6] (setting [10]). In addition, in assay [2], the Her2 level is 85% (inactive). For the same molecule, the differential viability (reversal) in assay [6] (H69AR cells + 2 uM doxorubicin) is -46.6% (inactive). For the same molecule, the inhibition is -0.9% (inactive) in assay [7] and 3.67% (inactive) in assay [8].

With `Cc1cc(C)nc(N2CCC(C(=O)Nc3ccc4c(c3)CCC4)CC2)n1`, the viability in assay [1] was 81.5%; in assay [3], 81.5% (inactive); in assay [4], 54.9% (inactive); in assay [5] it was 103% (inactive); in assay [6] (setting [9]), 96%; in assay [6] (setting [10]), 103%. Further, the Her2 level in assay [2] was 85% (inactive). Besides, in assay [6] (H69AR cells + 2 uM doxorubicin), the differential viability (reversal) is 7.34% (inactive). The figures for the inhibition in assay [7] and in assay [8] were -4.74% (inactive) and -2.67% (inactive), respectively.

Turning to `C/C(=C\C(=O)c1ccc(F)cc1)Nc1ccc(N2CCOCC2)cc1`, the viability in assay [1] is 89.5%; in assay [3], 89.5% (inactive); in assay [4], 114% (inactive); in assay [5], 90.9% (inactive); in assay [6] (setting [9]), 89.1%; in assay [6] (setting [10]), 90.9%. The Her2 level in assay [2] was 97% (inactive). For the same molecule, in assay [6] (H69AR cells + 2 uM doxorubicin), the differential viability (reversal) was 1.85% (inactive). Besides, the inhibition is -4.4% (inactive) in assay [7] and -0.65% (inactive) in assay [8].

As for `COc1ccccc1C(=O)Nc1nc2ccc(S(C)(=O)=O)cc2s1`, the viability in assay [1] was 89.5%; in assay [3], 89.5% (inactive); in assay [4] it was 93.5% (inactive); in assay [5] it was 79.5% (inactive); in assay [6] (setting [9]), 85.6%; in assay [6] (setting [10]) it was 79.5%. Besides, the Her2 level in assay [2] was 78% (inactive). Further, in assay [6] (H69AR cells + 2 uM doxorubicin), the differential viability (reversal) was -6.1% (inactive). In addition, the inhibition in assay [7] is 0.64% (inactive); in assay [8], -1% (inactive).

For `Cc1ccc(-n2nnnc2SCC(=O)N2CCc3ccccc3C2)cc1`, the viability in assay [1] was 113%; in assay [3], 113% (inactive); in assay [4], 99.9% (inactive); in assay [5], 82.1% (inactive); in assay [6] (setting [9]), 90.8%; in assay [6] (setting [10]) it was 82.1%. In addition, in assay [2], the Her2 level is 82.5% (inactive). In addition, the differential viability (reversal) in assay [6] (H69AR cells + 2 uM doxorubicin) is -8.77% (inactive). Moreover, the inhibition in assay [7] was -2.5% (inactive); in assay [8], 0.48% (inactive).

As for `O=C(COC(=O)c1ccco1)NCc1cccs1`, the viability in assay [1] was 112%; in assay [3] it was 112% (inactive); in assay [4], 98.9% (inactive); in assay [5], 106% (inactive); in assay [6] (setting [9]), 95.3%; in assay [6] (setting [10]) it was 106%. For the same molecule, the Her2 level in assay [2] was 97.5% (inactive). For the same molecule, in assay [6] (H69AR cells + 2 uM doxorubicin), the differential viability (reversal) was 10.7% (inactive). The inhibition is -7.76% (inactive) in assay [7] and 0% (inactive) in assay [8].

Regarding `CCOc1ccc(C2C(C(=O)OC)=CN(CCOC)C=C2C(=O)OC)cc1`, the viability in assay [1] is 106%; in assay [3], 106% (inactive); in assay [4], 90% (inactive); in assay [5] it was 97.3% (inactive); in assay [6] (setting [9]), 99.2%; in assay [6] (setting [10]), 97.3%. Besides, in assay [2], the Her2 level is 109% (inactive). Further, the differential viability (reversal) in assay [6] (H69AR cells + 2 uM doxorubicin) was -1.94% (inactive). Further, the inhibition in assay [7] was 0.64% (inactive); in assay [8] it was -1.33% (inactive).
